Data: ChEMBL document CHEMBL1144339, “Synthesis and activity of oleanolic acid derivatives, a novel class of inhibitors of osteoclast formation” (2005)

System: Osteoclast-like
Assay: Percent inhibition of tartrate resistant acid phosphatase positive osteoclast like multinucleated cells formation by 1-alpha, 25-dihydroxy vitamin D3 in mouse bone marrow cells
Type: functional
Design: concentration or dose not given beside the values
How it was run: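 Run as a co-culture assay. Formation of osteoclast-like multinucleated cells was induced with 1α,25-dihydroxy vitamin D₃.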

| SMILES | Inhibition [%] |
| --- | --- |
| CCC(C)C(NC(=O)[C@]12CCC(C)(C)C[C@H]1C1=CC[C@@H]3[C@@]4(C)CC[C@H](O)C(C)(C)C4CC[C@@]3(C)[C@]1(C)CC2)C(=O)O (stereo partly specified) | 53.5 |
| CC(C)C(NC(=O)[C@]12CCC(C)(C)C[C@H]1C1=CC[C@@H]3[C@@]4(C)CC[C@H](O)C(C)(C)C4CC[C@@]3(C)[C@]1(C)CC2)C(=O)O (stereo partly specified) | 41.3 |
| CC(NC(=O)[C@]12CCC(C)(C)C[C@H]1C1=CC[C@@H]3[C@@]4(C)CC[C@H](O)C(C)(C)C4CC[C@@]3(C)[C@]1(C)CC2)C(=O)O (stereo partly specified) | 87.8 |
| CC1(C)CC[C@]2(C(=O)O)CC[C@]3(C)C(=CC[C@@H]4[C@@]5(C)CC[C@H](O)C(C)(C)C5CC[C@]43C)[C@@H]2C1 (stereo partly specified) | 27.6 |
| CC1(C)CC[C@]2(C(=O)N3CCCC3C(=O)O)CC[C@]3(C)C(=CC[C@@H]4[C@@]5(C)CC[C@H](O)C(C)(C)C5CC[C@]43C)[C@@H]2C1 (stereo partly specified) | 21 |
| CC1(C)CC[C@]2(C(=O)N3CCCC3C(=O)O)CC[C@]3(C)C(=CC(=O)[C@@H]4[C@@]5(C)CC[C@H](O)C(C)(C)C5CC[C@]43C)[C@@H]2C1 (stereo partly specified) | 40.3 |
| CC1(C)CC[C@]2(C(=O)NC(Cc3ccccc3)C(=O)O)CC[C@]3(C)C(=CC[C@@H]4[C@@]5(C)CC[C@H](O)C(C)(C)C5CC[C@]43C)[C@@H]2C1 (stereo partly specified) | 16.3 |
| CC1(C)CC[C@]2(C(=O)O)CC[C@]3(C)C(=CC(=O)[C@@H]4[C@@]5(C)CC[C@H](O)C(C)(C)C5CC[C@]43C)[C@@H]2C1 (stereo partly specified) | 38.5 |
| CC(C)C(NC(=O)[C@]12CCC(C)(C)C[C@H]1C1=CC(=O)[C@@H]3[C@@]4(C)CC[C@H](O)C(C)(C)C4CC[C@@]3(C)[C@]1(C)CC2)C(=O)O (stereo partly specified) | 59 |
| CCC(C)C(NC(=O)[C@]12CCC(C)(C)C[C@H]1C1=CC(=O)[C@@H]3[C@@]4(C)CC[C@H](O)C(C)(C)C4CC[C@@]3(C)[C@]1(C)CC2)C(=O)O (stereo partly specified) | 62 |
| CC1(C)CC[C@]2(C(=O)NCC(=O)O)CC[C@]3(C)C(=CC(=O)[C@@H]4[C@@]5(C)CC[C@H](O)C(C)(C)C5CC[C@]43C)[C@@H]2C1 (stereo partly specified) | 83.3 |
| CC1(C)CC[C@]2(C(=O)NC(Cc3ccccc3)C(=O)O)CC[C@]3(C)C(=CC(=O)[C@@H]4[C@@]5(C)CC[C@H](O)C(C)(C)C5CC[C@]43C)[C@@H]2C1 (stereo partly specified) | 36.5 |
| CC(C)CC(NC(=O)[C@]12CCC(C)(C)C[C@H]1C1=CC[C@@H]3[C@@]4(C)CC[C@H](O)C(C)(C)C4CC[C@@]3(C)[C@]1(C)CC2)C(=O)O (stereo partly specified) | 51.2 |
| CC(NC(=O)[C@]12CCC(C)(C)C[C@H]1C1=CC(=O)[C@@H]3[C@@]4(C)CC[C@H](O)C(C)(C)C4CC[C@@]3(C)[C@]1(C)CC2)C(=O)O (stereo partly specified) | 76.3 |
| CC(C)CC(NC(=O)[C@]12CCC(C)(C)C[C@H]1C1=CC(=O)[C@@H]3[C@@]4(C)CC[C@H](O)C(C)(C)C4CC[C@@]3(C)[C@]1(C)CC2)C(=O)O (stereo partly specified) | 69.5 |
| CC1(C)CC[C@]2(C(=O)NCC(=O)O)CC[C@]3(C)C(=CC[C@@H]4[C@@]5(C)CC[C@H](O)C(C)(C)[C@@H]5CC[C@]43C)[C@@H]2C1 | 61.5 |
